Columns and labels:
[1] = target: T1, C-C chemokine receptor type 2 (Homo sapiens, UniProt P41597); test: Displacement of radiolabeled MCP1 from human CCR2 in PBMCs
Method in brief: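 Competitive binding: test compound displaces radiolabeled MCP-1 from CCR2 on peripheral blood mononuclear cells. IC50 is given as mean ± SD when n = 2 and mean ± SEM when n > 2, with n the number of determinations.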

[2] = target: T2, C-C chemokine receptor type 3 (Homo sapiens) (UniProt P51677); test: Binding affinity for human CCR3 at 10 uM
T2 sequence (whole entry): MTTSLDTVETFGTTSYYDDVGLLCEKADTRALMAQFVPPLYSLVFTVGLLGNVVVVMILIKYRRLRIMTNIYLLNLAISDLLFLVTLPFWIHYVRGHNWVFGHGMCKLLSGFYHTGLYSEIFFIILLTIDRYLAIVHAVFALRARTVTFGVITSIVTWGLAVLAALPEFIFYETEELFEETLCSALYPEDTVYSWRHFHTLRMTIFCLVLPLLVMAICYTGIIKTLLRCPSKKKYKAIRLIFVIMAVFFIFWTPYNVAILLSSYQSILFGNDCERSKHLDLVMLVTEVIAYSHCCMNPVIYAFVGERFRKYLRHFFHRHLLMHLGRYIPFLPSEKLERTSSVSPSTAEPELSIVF

[3] = target: T1, C-C chemokine receptor type 2; test: Antagonist activity at human CCR2 in PBMCs assessed as inhibition of MCP1-induced calcium flux; format: functional
[4] = target: T1, C-C chemokine receptor type 2; test: Binding affinity to wild type CCR2
[5] = target: C-C chemokine receptor type 2 (Homo sapiens, UniProt P41597, E291A); test: Binding affinity to CCR2 E291A mutant
[6] = Ratio of IC50 for wild type CCR2 to IC50 for CCR2 E291A mutant
[7] = target: C-C chemokine receptor type 2 (Homo sapiens, UniProt P41597, T292A); test: Binding affinity to CCR2 T292A mutant
[8] = Ratio of IC50 for wild type CCR2 to IC50 for CCR2 T292A mutant
Homo sapiens = species on record: Homo sapiens; test: Selectivity for human CCR2 over human CCR3

T1 sequence (P41597 whole entry): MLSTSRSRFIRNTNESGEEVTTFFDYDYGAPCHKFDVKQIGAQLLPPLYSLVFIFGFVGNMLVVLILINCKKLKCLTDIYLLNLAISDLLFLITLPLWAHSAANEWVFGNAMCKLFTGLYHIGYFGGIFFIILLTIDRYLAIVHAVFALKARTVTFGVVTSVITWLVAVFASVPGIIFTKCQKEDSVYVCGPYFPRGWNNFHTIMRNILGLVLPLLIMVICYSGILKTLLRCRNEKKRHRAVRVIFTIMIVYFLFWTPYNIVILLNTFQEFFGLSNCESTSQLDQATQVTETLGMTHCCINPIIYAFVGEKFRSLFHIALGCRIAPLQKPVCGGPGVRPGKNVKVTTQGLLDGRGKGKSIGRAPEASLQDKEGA
Chain of C-C chemokine receptor type 2 (Homo sapiens, UniProt P41597, E291A) (P41597 whole entry E291A): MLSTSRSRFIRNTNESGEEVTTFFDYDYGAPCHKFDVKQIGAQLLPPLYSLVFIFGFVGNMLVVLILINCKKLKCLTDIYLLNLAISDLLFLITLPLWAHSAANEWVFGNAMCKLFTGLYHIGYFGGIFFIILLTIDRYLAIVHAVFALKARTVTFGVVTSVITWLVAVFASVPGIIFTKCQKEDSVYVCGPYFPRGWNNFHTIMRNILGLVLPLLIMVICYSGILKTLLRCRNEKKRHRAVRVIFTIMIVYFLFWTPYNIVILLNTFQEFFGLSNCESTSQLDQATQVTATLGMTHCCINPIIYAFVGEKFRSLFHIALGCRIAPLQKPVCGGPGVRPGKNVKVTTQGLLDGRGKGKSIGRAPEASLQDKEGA
Chain of C-C chemokine receptor type 2 (Homo sapiens, UniProt P41597, T292A) (P41597 whole entry T292A): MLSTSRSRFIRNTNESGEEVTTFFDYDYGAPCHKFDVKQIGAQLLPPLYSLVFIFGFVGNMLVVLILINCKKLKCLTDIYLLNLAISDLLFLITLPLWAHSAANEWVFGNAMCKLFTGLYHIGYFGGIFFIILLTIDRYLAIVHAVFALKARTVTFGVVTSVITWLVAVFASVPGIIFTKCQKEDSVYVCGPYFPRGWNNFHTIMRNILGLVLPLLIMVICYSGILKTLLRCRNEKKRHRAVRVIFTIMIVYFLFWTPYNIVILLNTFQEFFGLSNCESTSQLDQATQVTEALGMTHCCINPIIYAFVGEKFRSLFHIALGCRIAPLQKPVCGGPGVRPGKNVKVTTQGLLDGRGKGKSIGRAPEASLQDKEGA

SMILES | IC50 [1] | inhibition [2] | other results
Cc1ccc(CN[C@H]2CCCC[C@@H]2NC(=O)CNC(=O)c2cccc(C(F)(F)F)c2)c(C)c1 | 0.54 µM | 54% | –
CSc1ccc(C(=O)N[C@@H]2CCCC[C@@H]2NC(=O)CNC(=O)c2cc(C(F)(F)F)ccc2NC(=O)NC(C)C)cc1 | 0.0051 µM | 37% | IC50 [3]: 0.018 µM; IC50 [4]: 0.0075 µM; IC50 [5]: 0.0037 µM; Ratio IC50 [6]: 0.5; IC50 [7]: 0.304 µM; Ratio IC50 [8]: 40.5
O=C(CNC(=O)c1cccc(C(F)(F)F)c1)N[C@H]1CCCC[C@H]1NC(=O)c1ccc(I)cc1 | 0.037 µM | 27% | IC50 [3]: 0.03 µM
Cc1ccc(CN2CC[C@@H](NC(=O)CNC(=O)c3cccc(C(F)(F)F)c3)C2)c(C)c1 | – | – | Ratio IC50 [8]: 30
NS(=O)(=O)c1ccc(C(=O)N[C@@H]2CCCC[C@@H]2NC(=O)CNC(=O)c2cccc(C(F)(F)F)c2)cc1 (racemic) | 0.021 µM | 39% | IC50 [3]: 0.042 µM
O=C(CNC(=O)c1cccc(C(F)(F)F)c1)N[C@H]1CCCC[C@H]1NCc1ccc(OC(F)(F)F)cc1 (racemic) | 0.53 µM | 50% | Selectivity ratio (Homo sapiens): 20
Nc1ccc(C(F)(F)F)cc1C(=O)NCC(=O)N[C@H]1CCCC[C@H]1NC(=O)c1ccc(S(N)(=O)=O)cc1 (racemic) | 0.023 µM | 6% | IC50 [3]: 0.0048 µM
CC(C)c1ccc(CN[C@@H]2CCCC[C@@H]2NC(=O)CNC(=O)c2cccc(C(F)(F)F)c2)cc1 (racemic) | 0.36 µM | 55% | Selectivity ratio (Homo sapiens): 20
O=C(CNC(=O)c1cccc(C(F)(F)F)c1)N[C@H]1CCCC[C@H]1NCc1ccc(C(F)(F)F)cc1 (racemic) | 0.4 µM | 47% | Selectivity ratio (Homo sapiens): 20
NS(=O)(=O)c1ccc(C(=O)N[C@@H]2CCCC[C@@H]2NC(=O)CNC(=O)c2cc(C(F)(F)F)ccc2NC(=O)C2CCCCC2)cc1 (racemic) | 0.009 µM | 10% | IC50 [3]: 0.0037 µM
Cc1ccc(C(=O)N[C@@H]2CCCC[C@@H]2NC(=O)CNC(=O)c2cccc(C(F)(F)F)c2)c(C)c1 (racemic) | 4.13 µM | – | IC50 [4]: 4.13 µM; IC50 [5]: 7.85 µM; Ratio IC50 [6]: 1.9
CSc1ccc(C(=O)N[C@@H]2CCCC[C@@H]2NC(=O)CNC(=O)c2cccc(C(F)(F)F)c2)cc1 (racemic) | 0.064 µM | 31% | IC50 [3]: 0.215 µM
O=C(CNC(=O)c1cccc(C(F)(F)F)c1)N[C@H]1CCCC[C@@H]1NCc1ccc(Cl)cc1Cl (racemic) | 7.86 µM | – | –
Cc1ccc(CN(C)[C@H]2CCCC[C@@H]2NC(=O)CNC(=O)c2cccc(C(F)(F)F)c2)c(C)c1 (racemic) | 3.01 µM | – | –
O=C(CNC(=O)c1cccc(C(F)(F)F)c1)N[C@H]1CCCC[C@H]1NCc1ccc(Cl)cc1 (racemic) | 0.79 µM | 24% | IC50 [4]: 0.268 µM; IC50 [5]: 2.12 µM; Ratio IC50 [6]: 7.9; Selectivity ratio (Homo sapiens): 20
Cc1ccc(CN[C@@H]2CCCC[C@@H]2NC(=O)CNC(=O)c2cccc(C(F)(F)F)c2)c(C)c1 (racemic) | 2.17 µM | 54% | –
O=C(CNC(=O)c1cccc(C(F)(F)F)c1)N[C@H]1CCCC[C@@H]1NC(=O)c1ccc(Cl)cc1 (racemic) | 12 µM | – | –
O=C(CNC(=O)c1cccc(C(F)(F)F)c1)N[C@H]1CCCC[C@@H]1NCc1ccc(Cl)cc1 (racemic) | 0.97 µM | 50% | –
Cc1cc(C)c(CN[C@H]2CCCC[C@@H]2NC(=O)CNC(=O)c2cccc(C(F)(F)F)c2)c(C)c1 (racemic) | 1.19 µM | – | –
Cc1ccc(C(=O)N[C@@H]2CCCC[C@@H]2NC(=O)CNC(=O)c2cccc(C(F)(F)F)c2)cc1 (racemic) | 0.55 µM | 57% | –
CS(=O)(=O)c1ccc(C(=O)N[C@@H]2CCCC[C@@H]2NC(=O)CNC(=O)c2cccc(C(F)(F)F)c2)cc1 (racemic) | 0.087 µM | 3% | –

Reference: ChEMBL document CHEMBL1141565, “Discovery of disubstituted cyclohexanes as a new class of CC chemokine receptor 2 antagonists” (J Med Chem, 2008)
